From ChEMBL document CHEMBL1135533, “Synthesis and in vitro studies of novel pyrimidinyl peptidomimetics as potential antimalarial therapeutic agents” (J Med Chem, 2002)
Converted amounts (≈) assume the structure as drawn.

What was measured:
Plasmodium falciparum [1] = assay: Inhibitory activity against chloroquine-resistant Plasmodium falciparum W-2 Indochina III; assay type: functional, organism-based
In short: (§1)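 Drug stocks in DMSO, diluted 400-fold into RPMI 1640 with 25 mM Hepes, 32 mM NaHCO3 and 10% Albumax I, then 2-fold serial dilutions (over 11 concentrations). Parasites exposed 48 h at 37 °C under 5% O2/5% CO2/90% N2, then [3H]hypoxanthine added for a further 18 h. Uptake counted by scintillation; IC50 from nonlinear regression logistic dose-response fit.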

Plasmodium falciparum [2] = assay: Inhibitory activity against chloroquine-sensitive Plasmodium falciparum D6 (CDC/Sierra Leone I); assay type: functional, organism-based; in short: as §1
Neuronal cell line = assay: In vitro inhibition of cell growth in human neuronal cell line.; assay type: functional, cell-based
Colon cell line = assay: In vitro inhibition of cell growth in human colon cell line.; assay type: functional, cell-based
In short: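 SW620 colon cells grown and tested in RPMI-1640 with 10% FBS. Serially diluted compound was placed in wells, cells were seeded straight onto it, and solvent blanks were included. After 72 h, cells were fixed with cold TCA (10% final) for 1 h at 4 °C, stained 30 min with 0.4% SRB in 1% acetic acid, and bound dye was solubilized in 10 mM Tris base, pH 10.5.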

`COC(=O)/C(=C/Cn1c(-c2ccccc2)ncc(NC(=O)OCc2ccccc2)c1=O)COC(=O)c1ccccc1` was tested, and the IC50 (Plasmodium falciparum [1]) was 0.028 µg/mL (≈ 0.0506 µM), the IC50 (Plasmodium falciparum [2]) was 0.027 µg/mL (≈ 0.0488 µM) and the IC50 (Neuronal cell line) was 2.6 µg/mL (≈ 4.7 µM). The IC50 (Colon cell line) was 13.5 µg/mL (≈ 24.4 µM).
For `COC(=O)/C(=C/Cn1c(-c2ccccc2)ncc(NC(=O)OCc2ccccc2)c1=O)COC(C)=O`, the IC50 (Plasmodium falciparum [1]) was 0.017 µg/mL (≈ 0.0346 µM), the IC50 (Plasmodium falciparum [2]) was 0.017 µg/mL (≈ 0.0346 µM) and the IC50 (Neuronal cell line) was 0.92 µg/mL (≈ 1.87 µM). For the same molecule, the IC50 (Colon cell line) was greater than 50 µg/mL.
With `COC(=O)/C(=C/Cn1c(-c2ccccc2)ncc(NC(=O)OCc2ccccc2)c1=O)COC(=O)c1ccc([N+](=O)[O-])cc1` the IC50 (Plasmodium falciparum [1]) was 0.024 µg/mL (≈ 0.0401 µM), the IC50 (Plasmodium falciparum [2]) was 0.024 µg/mL (≈ 0.0401 µM) and the IC50 (Neuronal cell line) was 1.75 µg/mL (≈ 2.92 µM). The IC50 (Colon cell line) was 7.6 µg/mL (≈ 12.7 µM).
Work on `COC(=O)/C(=C/Cn1c(-c2ccccc2)ncc(NC(=O)N2CCN(C(C)=O)CC2)c1=O)COC(C)=O` yielded an IC50 (Plasmodium falciparum [1]) of 0.018 µg/mL (≈ 0.0352 µM), an IC50 (Plasmodium falciparum [2]) of 0.017 µg/mL (≈ 0.0332 µM) and an IC50 (Neuronal cell line) of 13.8 µg/mL (≈ 27 µM). For the same molecule, the IC50 (Colon cell line) was greater than 50 µg/mL.
For `COC(=O)/C(=C/[C@H](C)NC(=O)Cn1c(-c2ccccc2)ncc(NC(=O)OCc2ccccc2)c1=O)COC(C)=O`, the IC50 (Plasmodium falciparum [1]) was 0.01 µg/mL (≈ 0.0178 µM), the IC50 (Plasmodium falciparum [2]) was 0.009 µg/mL (≈ 0.016 µM) and the IC50 (Neuronal cell line) was 1.1 µg/mL (≈ 1.96 µM). For the same molecule, the IC50 (Colon cell line) was 1.6 µg/mL (≈ 2.84 µM).
Work on `COC(=O)/C(=C/Cn1c(-c2ccccc2)ncc(NC(=O)OCc2ccccc2)c1=O)CO` yielded an IC50 (Plasmodium falciparum [1]) of 0.017 µg/mL (≈ 0.0378 µM), an IC50 (Plasmodium falciparum [2]) of 0.016 µg/mL (≈ 0.0356 µM) and an IC50 (Neuronal cell line) of 0.95 µg/mL (≈ 2.11 µM). The IC50 (Colon cell line) was greater than 50 µg/mL.
